# An excerpt weighted towards active compounds, which were near 2.3% of everything screened.
# TRPC4 block: inhibitors of mouse TRPC4 channel, primary screen, Fluo4 calcium, HEK293 TRPC4beta/mu-opioid cells | DAMGO-evoked Fluo4 calcium flux; stronger effect = lower value | B-score at 10 µM | 300,000 tested, 0.39% active;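 active = B-score over 3 SD under the library average, no early fluorescence shift, positive overall ratio signal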
#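 Assay system: TRPC4beta/mu-opioid receptor HEK293 cell line; compound dosing: single concentration per test compound; detection: Fluo4 Ca2+ flux fluorescence; evaluation: per-well B score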
# TRPC6 inh: mouse TRPC6 channel inhibitors, primary screen, cell-based, HEK293, membrane potential dye. Short transient receptor potential channel 6 (Mus musculus), Q61143. ACh-evoked depolarization; stronger effect = lower value. B-score at 10 µM. 310,000 tested, 1.1% active. AID 2553, 2010;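 active = B-score under library mean minus 3 SD, initial fluorescence not abnormally high, positive integrated signal ratio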;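 note: B-score derived from integrated fluorescence ratio over the kinetic read; more negative B-score means stronger inhibition of depolarization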
# TRPC6 activator: mouse TRPC6 channel activators, primary screen, cell-based, HEK293, membrane potential dye. Short transient receptor potential channel 6 (Mus musculus), Q61143. HEK293-TRPC6 membrane potential dye fluorescence; stronger effect = higher value. B-score at 10 µM. 310,000 tested, 0.13% active;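 active = B-score of the integrated fluorescence ratio above library mean plus 3 SD, and starting fluorescence ratio within library mean plus 5 SD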;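 note: higher score means more depolarization so channel activation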
# TRPC4 PAM: positive allosteric modulators of TRPC4, primary screen, cell-based, mouse TRPC4beta, HEK293 mu-opioid, Fluo-4 calcium. Short transient receptor potential channel 4 (Mus musculus), Q9QUQ5. DAMGO EC20, Fluo-4 Ca2+ flux; stronger effect = higher value. B-score at 10 µM. 310,000 tested, 0.42% active. AID 2227, 2009;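 active = B-score of calcium response area above 5 SD of library B-scores, with initial fluorescence ratio within 5 SD of library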;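 note: B-score of integrated fluorescence ratio over time as area under calcium response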
# TRPC4 act: activators of mouse TRPC4 channel, primary screen, Fluo4 calcium, HEK293 TRPC4beta/mu-opioid cells. Fluo4 calcium fluorescence; stronger effect = higher value. B-score at 10 µM. 310,000 tested, 0.49% active;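 active = B-score above 5 SD of library B-scores, and initial fluorescence ratio not above library mean plus 5 SD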;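 note: positive B-score marks a calcium rise read as TRPC4 activation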
#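 Material: HEK293 stable line with TRPC4beta plus mu-opioid receptor; technique: Fluo4 calcium-sensitive dye fluorescence, kinetic, 1 Hz baseline; timing: Fluo4 dye loading 45 min at room temperature, 110 s recording; controls: assay buffer as low control, maximal DAMGO as high control; read-out: integrated baseline-normalised fluorescence ratio, converted to per-well B score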
# * = called active by the depositor; i = inactive.
SMILES,TRPC4 block,TRPC6 inh,TRPC6 activator,TRPC4 PAM,TRPC4 act
CSCc1c(C(=O)Nc2ccc3c(c2)OCO3)oc2ccccc12,i,i,i,i,i
COc1ccc(CCN2C(=S)N(C)C(=O)C2CC(=O)Nc2ccc(F)cc2)cc1 (stereo not given),i,i,i,i,120*
Cc1cccc(C(=O)NC(=S)NNC(=O)c2ccccc2Cl)c1,i,i,i,i,294*
O=C(Nc1ccc(Br)cc1Cl)c1ccc2c(=O)n3c(nc2c1)CCC3,i,i,i,i,i
OC12CCCCC1C(c1ccc3c(c1)OCO3)N(Cc1cccc(F)c1)CC2 (stereo not given),i,i,i,i,i
O=C(NCCCN1CCOCC1)C1CCN(S(=O)(=O)c2c(Cl)cccc2Cl)CC1,i,i,i,15*,i
Cc1ccccc1N(C(=O)c1snc(C(N)=O)c1N)C(C(=O)NC1CCCC1)c1ccco1 (stereo not given),-8*,i,i,i,i
CCN(CC)CCOc1ccc(Br)cc1,i,i,i,11*,i
CCOC(=O)C1(Cc2cccc(F)c2)CCN(Cc2cnn(CC)c2C)CC1,i,i,i,i,143*
CCCCc1ccc(NC(=O)CSc2nnc(C)c(=O)n2N)cc1,i,i,i,24*,i
Cc1nc2cc(-c3sccc3-n3cccc3)nn2c(C)c1C,i,i,i,i,i
Cc1ccc(-n2cc(CNC(C)c3cnn(C)c3)c(-c3ccc(F)cc3)n2)cc1 (stereo not given),i,i,i,i,233*
Cc1ccc(Nc2nc(NCCCN3CCOCC3)nc(N)c2[N+](=O)[O-])cc1,-6*,i,i,i,i
COC1=C(Nc2ccccc2)C(=O)c2ccccc2C1=O,i,i,i,13*,i
O=C(Nc1ccccc1)C1CC(=O)N(Cc2ccccc2)C1 (stereo not given),i,i,i,i,i
CC(=O)Nc1ccccc1OCC(=O)N(Cc1ccccc1)C(C)C,i,i,i,i,i
CCOc1ccc(N=CNc2ccc(OCC)cc2)cc1,i,i,i,15*,i
CCOc1ccccc1NC(=O)CSc1nc2ccccc2c(=O)n1CC1CCCO1 (stereo not given),-6*,i,i,i,i
CCCCN(CC)CCNC(=O)c1cc2c(=O)[nH]c3ccccc3c2s1,i,i,i,i,48*
O=c1c(Cl)c(N2CCN(c3ccc(F)cc3)CC2)cnn1C12CC3CC(CC(C3)C1)C2,i,i,i,10*,i
Cc1onc(-c2ccccc2)c1C(=O)NNC(=S)NC(=O)/C=C/c1cccs1,i,i,i,i,52*
CCCCCC(=O)NNC(=S)NC(=O)c1cccc([N+](=O)[O-])c1,i,i,i,i,60*
CCOC(=O)N1CCN(S(=O)(=O)c2ccc(C)c(C)c2)CC1,i,i,i,i,i
COc1ccc(CN=CC2=C(O)CNC2=O)cc1,i,i,i,i,i
Nc1c(-c2ccccc2)cnn1-c1ccccc1,i,i,i,i,i
SMILES,TRPC4 block,TRPC6 inh,TRPC6 activator,TRPC4 PAM,TRPC4 act
CC/C(=C/c1sc2ccccc2[n+]1CC)SC,i,i,i,i,i
CCN(CC(=O)Nc1c(F)cccc1F)C(=O)c1ccc(C#N)cc1,i,i,i,i,i
Cc1cccc(C)c1OCC(O)CN (stereo not given),i,i,i,i,163*
COc1ccc(NC2=Nc3cccc4cccc2c34)cc1OC,i,i,i,i,i
Cc1nc(N2CCCCC2)c(C#N)c(C)c1[N+](=O)[O-],-5*,i,i,i,i
COc1ccc2sc(N(CCCN(C)C)C(=O)c3ccc(S(=O)(=O)N(C)Cc4ccccc4)cc3)nc2c1,i,i,i,i,i
N/C(=N\OC(=O)Cc1ccc(-c2ccccc2)cc1)c1ccncc1,i,i,i,i,i
O=[N+]([O-])c1ccc(C2CNC(c3ccccc3)O2)cc1 (stereo not given),i,i,i,14*,i
Cc1ccc(-c2nn(-c3ccccc3)cc2CC(=S)N2CCOCC2)cc1,i,i,i,i,i
CC(C)n1c(NCc2ccccc2O)nc2ccccc21,-6*,i,i,i,i
Cc1cccc(C(=O)O/N=C(\N)CS(=O)(=O)c2ccccc2)c1,i,i,i,i,i
O=C(N/N=C/c1cccnc1)c1ccccc1OCc1ccc(Cl)cc1,-6*,i,i,i,100*
CC(C)(C)c1cc(CCC(=O)NNC(=S)NC(=O)c2ccccc2)cc(C(C)(C)C)c1O,i,i,i,i,211*
CC(=O)c1c(C)nn(CC(=O)NC2CCCN(Cc3ccc(CC(C)C)cc3)C2)c1C (stereo not given),i,i,i,i,111*
CCOC(=O)c1cc(-c2cccc([N+](=O)[O-])c2)n[nH]1,i,i,i,23*,i
